Experimental findings from ChEMBL document CHEMBL4411261, “Down-Regulation of the Androgen Receptor by G-Quadruplex Ligands Sensitizes Castration-Resistant Prostate Cancer Cells to Enzalutamide” (J Med Chem, 2018) are described below.

Calls of active or inactive are those of the source. The calls are words filed in the database; no cut-off is given here.

Data set [1] has as its system Quadruplex DNA. Briefly: Stabilization of AR G-quadruplex oligonucleotide in human 22Rv1 cells assessed as reduction in AR mRNA expression at IC50 after 6 to 72 hrs by RT-PCR analysis. Format: cell-based. As to conditions: TDE = time-dependent effect. The procedure, abridged: (§1)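 Transcripts quantified by TaqMan real-time PCR with RNaseP as normalizer; relative quantity versus untreated cells by the 2−ΔΔCt method. Panel genes measured with a 92-gene cancer-mechanism TaqMan array.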

Data set [2] deals with Quadruplex DNA. Briefly: Stabilization of AR1 G-quadruplex oligonucleotide (unknown origin) assessed as melting temperature at 16 uM after 16 hrs in presence of 100 mM K+ by CD spectra analysis (reference value: 74.9 +/- 0.3 degreeC). Format: nucleic-acid assay.
The subject of data set [3] is Quadruplex DNA. Briefly: Stabilization of AR G-quadruplex oligonucleotide in human PC3 cells assessed as down-regulation of MAX mRNA expression at IC50 after 48 hrs by RT-PCR analysis. Format: cell-based. In a few lines:
(§2)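 PC-3 cells (RPMI-1640, 10% fetal calf serum) exposed at an equitoxic concentration. Expression of 92 cancer-mechanism genes measured on TaqMan Arrays. Change versus untreated cells computed by 2−ΔΔCt, with RNaseP as normalizer.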

Data set [4] is described as follows: Drug uptake in human 22Rv1 cells expressing full length androgen receptor H875Y point mutant at 160 nM after 24 hrs by DAPI staining-based fluorescence microscopic analysis. Format: ADME, cell-based. The conditions noted are these: cwr22r, 0.16 µM.
Data set [5] concerns Quadruplex DNA. Briefly: Stabilization of AR G-quadruplex oligonucleotide in human 22Rv1 cells assessed as down-regulation of CCNE1 mRNA expression at IC50 after 48 hrs by RT-PCR analysis. Format: cell-based. In a few lines:
as §1

Data set [6] has as its system Quadruplex DNA. The experiment in a line: Stabilization of AR G-quadruplex oligonucleotide in human 22Rv1 cells assessed as regulation of ERBB2 mRNA expression at IC50 after 48 hrs by RT-PCR analysis. Format: cell-based. The procedure, abridged: as §1
Data set [7] has as its target Quadruplex DNA. Briefly: Binding affinity to 5'-Biotinylated-AR1 G-quadruplex oligonucleotide (unknown origin) by SPR analysis. Format: nucleic-acid assay. The procedure, abridged:
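SPR on streptavidin chip; 5′-biotinylated oligo folded by heating 95 °C 5 min in 10 mM lithium cacodylate, 150 mM KCl, then immobilized at 30 nM to about 600 RU; empty reference cell. Compound 0.7−400 nM in HEPES-KCl (pH 7.4, 0.15 M KCl, 3 mM EDTA) at 40 °C, 40 μL/min, 260 s contact, 600 s dissociation; glycine pH 2.0 regeneration; steady-state affinity fit; at least two independent runs.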

For data set [8], the system named is Quadruplex DNA. The experiment in a line: Stabilization of AR G-quadruplex oligonucleotide in human 22Rv1 cells assessed as reduction in AKT1 phosphorylation at S473 residues at IC50 after 48 hrs by Western immunoblot assay. Format: cell-based.
Data set [9] concerns PC-3. Briefly: Cytotoxicity against human PC3 cells assessed as reduction in cell viability after 48 hrs by MTS assay. Format: functional, cell-based. As to conditions: PC-3, 48 h. In a few lines: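 Cells kept in RPMI-1640 with 10% fetal calf serum, 37 °C, 5% CO2. Seeded, after 24 h treated with 0.0001, 0.001, 0.01, 0.1, 1 and 10 μM compound (DMSO stocks freshly diluted in medium) for 48 h. MTS added 4 h, absorbance 490 nm; IC50 from curves of % viability inhibition versus DMSO-treated cells against log concentration.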
On the technique in general: Tetrazolium dyes change colour on reduction, which living cells bring about.

The next data set relates to DU-145. Briefly: Effect on JUN mRNA expression in human DU145 cells at IC50 after 48 hrs by RT-PCR analysis. Format: functional, cell-based. The procedure, abridged:
as §1

A short description of data set [10]: Drug uptake in human PC3 cells at 160 nM after 24 hrs by DAPI staining-based fluorescence microscopic analysis. Format: ADME, cell-based. As to conditions: pc-3, 24 h, 0.16 µM.
Another data set has as its system CWR22R. Briefly: Synergistic cytotoxicity against human 22Rv1 cells expressing full length androgen receptor H875Y point mutant assessed as ED50 for Enzalutamide at 0.001 to 0.1 uM after 72 hrs by MTS assay. Format: functional. As to conditions: 22Rv1, 72 h, read-out: ED50 (the source's name). The procedure, abridged: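 Cells in RPMI-1640 with 10% fetal calf serum were exposed to ligand (0.001−0.1 μM) plus enzalutamide (0.5−50 μM) at a fixed ratio, five concentrations, for 72 h at 37 °C, 5% CO2. Viability read by MTS absorbance at 490 nm after 4 h. Combination index computed at ED50 and ED75 by the Chou–Talalay method.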

Data set [11] has as its system Quadruplex DNA. The experiment in a line: Stabilization of AR G-quadruplex oligonucleotide in human 22Rv1 cells assessed as down-regulation of KLK3 mRNA expression at IC50 after 6 to 72 hrs by RT-PCR analysis. Format: cell-based. The procedure, abridged: as §1
In data set [12] the test system is Quadruplex DNA. The experiment in a line: Binding affinity to 5'-Biotinylated-AR1 G-quadruplex oligonucleotide (unknown origin) by SPR analysis relative to control. Format: nucleic-acid assay. (In general: Surface plasmon resonance follows binding to a sensor surface in real time, without labels.)
For data set [13], the system named is Quadruplex DNA. Briefly: Stabilization of AR G-quadruplex oligonucleotide in human 22Rv1 cells assessed as regulation of PTEN mRNA expression at IC50 after 48 hrs by RT-PCR analysis. Format: cell-based. In a few lines:
as §1

Data set [14] relates to Quadruplex DNA. Briefly: Stabilization of AR G-quadruplex oligonucleotide in human 22Rv1 cells assessed as reduction in basal AKT1 levels at IC50 after 48 hrs by Western immunoblot assay. Format: cell-based.
Data set [15] concerns PC-3. Briefly: Synergistic cytotoxicity against human PC3 cells assessed as ED50 for Enzalutamide at 0.001 to 0.1 uM after 72 hrs by MTS assay. The conditions noted are these: PC-3, 72 h.
The test system of data set [16] is Quadruplex DNA. Briefly: Stabilization of AR G-quadruplex oligonucleotide in human 22Rv1 cells assessed as reduction in AR-FL protein level at IC50 after 48 hrs by Western immunoblot assay. Format: cell-based. A general note: A western blot detects proteins with antibodies after separation by electrophoresis.
The subject of data set [17] is Quadruplex DNA. The experiment in a line: Stabilization of AR1 template G-quadruplex DNA (unknown origin) assessed as inhibition of polymerase progression at G4 site by measuring reduction in full length amplified product using GGCAAAAAGCAGCTGCTTATATGCAG as primer at 12.5 to 200 nM after 30 mins in presence of 5'-end labeled [gamma32P]ATP by phosphorimaging based taq polymerase stop assay. Format: nucleic-acid assay. The procedure, abridged:
(§3)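 Primer 5′-labeled with [γ-32P]ATP by T4 polynucleotide kinase, 37 °C, 30 min. Labeled primer (72 nM final) annealed to template (36 nM final) in 10 mM lithium cacodylate pH 7.4, with or without 10 mM KCl, by heating at 95 °C for 5 min then slow cooling.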

Data set [18] is described as follows: Stabilization of TTTTTAGTGAGAGTGAGAGAGAGAGTGAGAGTGAGAGTGATTTTTCTGCATATAAGCAGCTGCTTTTTGCC DNA (unknown origin) assessed as inhibition of polymerase progression at G4 site by measuring reduction in full length amplified product using GGCAAAAAGCAGCTGCTTATATGCAG as primer at 12.5 to 200 nM after 30 mins in presence of 5'-end labeled [gamma32P]ATP by phosphorimaging based taq polymerase stop assay. In a few lines: as §3

In data set [19] the test system is Quadruplex DNA. Briefly: Stabilization of AR G-quadruplex oligonucleotide in human 22Rv1 cells assessed as down-regulation of BCL2 mRNA expression at IC50 after 48 hrs by RT-PCR analysis. Format: cell-based. The procedure, abridged: as §1
Data set [20] deals with Quadruplex DNA. Briefly: Stabilization of AR G-quadruplex oligonucleotide in human PC3 cells assessed as up-regulation of WNT1 mRNA expression at IC50 after 48 hrs by RT-PCR analysis. Format: cell-based. In a few lines: as §2
Data set [21] relates to Quadruplex DNA. Briefly: Stabilization of AR G-quadruplex oligonucleotide in human 22Rv1 cells assessed as down-regulation of ITGB3 mRNA expression at IC50 after 48 hrs by RT-PCR analysis. Format: cell-based. The procedure, abridged:
as §1

For orientation: Kd means the constant that tells how readily two partners part at equilibrium. Broadly, the IC50 is the point on the concentration scale where inhibition reaches its midpoint. With `CN(C)CCCn1c(=O)c2ccc3c(=O)n(CCCN(C)C)c(=O)c4c5[nH]c6ccccc6[nH]c5c(c1=O)c2c34.Cl.Cl`, the Activity result with Quadruplex DNA [1] was “Tde”. Further, the Tm with Quadruplex DNA [2] is above 90 °C. Besides, the result in the data set on Quadruplex DNA [3], with Quadruplex DNA [5], with Quadruplex DNA [6], with Quadruplex DNA [8], with Quadruplex DNA [11] and in the data set with Quadruplex DNA [13] was Active. Further, the result with Quadruplex DNA [14], in the data set with Quadruplex DNA [16], in the data set with Quadruplex DNA [19], with Quadruplex DNA [20] and in the data set with Quadruplex DNA [21] was Active. Besides, the Drug uptake entry in [4] and in data set [10] was “Active” each time. The Kd at Quadruplex DNA [7] came out at 17.9 nM. Further, in the data set on PC-3 [9], the IC50 stood at 180 nM. For the same molecule, the outcome in the data set with DU-145 was inactive. For the same molecule, the EC50 in the data set on CWR22R came out at 290 nM; with PC-3 [15], 2180 nM. In the data set on Quadruplex DNA [12], this molecule had an RBA of 100%. Moreover, the inhibition entry in the data set with Quadruplex DNA [17] was “Active”. Moreover, the inhibition entry in data set [18] is “inactive”.
